ChEMBL document CHEMBL2146455, “Structure-activity studies on the spiroketal moiety of a simplified analogue of debromoaplysiatoxin with antiproliferative activity” (J Med Chem, 2012)
pKi: −log10 of the molar value.

Assays:
Raji [1] = test: Tumor promoting activity in human Raji cells assessed as induction of EBV-early antigen activation at 1 uM after 48 hrs by FITC staining based indirect immunofluorescence assay; type: cell-based
Method in brief: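 Raji B-lymphoblastoid cells (5 × 10⁵/mL) held 48 h at 37 °C, 5% CO₂, in RPMI 1640 with 10% FBS. Medium contained 4 mM sodium n-butyrate and compound at 10, 100 or 1000 nM final, with 0.4% DMSO final. Smears stained by indirect immunofluorescence using NPC patient serum and FITC anti-human IgG. At least 500 cells counted; result given as % EA-positive.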

Mus musculus [2] = test: Tumor promoting activity in ICR mouse assessed as effect on DMBA-mediated skin carcinogenesis at 1.7 nmol administered 1 week after DMBA challenge twice weekly measured after 6 weeks by two-stage carcinogenesis test; type: organism-based; conditions: in vivo, 1008 h
Method in brief: (§1)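 Two-stage mouse skin model in ICR mice, 10 per group. Back skin initiated with a single 390 nmol dose of DMBA, then promoted with 1.7 nmol of test compound; TPA served as control. Scored as tumor-bearing mice (%), compared by Fisher's exact test, and papillomas per mouse, compared by Welch's t-test; p < 0.05.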

Mus musculus [3] = test: Tumor promoting activity in ICR mouse assessed as effect on DMBA-mediated skin carcinogenesis at 1.7 nmol administered 1 week after DMBA challenge twice weekly measured after 11 weeks by two-stage carcinogenesis test; type: organism-based; conditions: in vivo, 1848 h; method in brief: as §1
Mus musculus [4] = test: Tumor promoting activity in DMBA treated ICR mouse assessed as number of papillomas at 1.7 nmol administered 1 week after DMBA challenge twice weekly measured after 20 weeks by two-stage carcinogenesis test; type: organism-based; conditions: in vivo, 3360 h; method in brief: as §1
[5] = Growth inhibition of human HBC4 cells after 48 hrs by sulforhodamine B assay; type: functional; conditions: HBC4, 48 h
Method in brief: (§2)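 Cell line from a 39-line human cancer panel, grown in RPMI 1640 with 5% FBS and attached overnight. Exposed 48 h to drug at 10⁻⁸ to 10⁻⁴ M (tenfold steps). Sulforhodamine B read at 525 nm against control and time-0 wells. % growth = 100[(T − T₀)/(C − T₀)] from duplicate points; GI₅₀ is the level giving 50.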

MDA-MB-231 = test: Growth inhibition of human MDA-MB-231 cells after 48 hrs by sulforhodamine B assay; type: functional; conditions: MDA-MB-231, 48 h; method in brief: as §2
SNB-78 = test: Growth inhibition of human SNB-78 cells after 48 hrs by sulforhodamine B assay; type: functional; conditions: SNB-78, 48 h; method in brief: as §2
HCC 2998 = test: Growth inhibition of human HCC2998 cells after 48 hrs by sulforhodamine B assay; type: functional; conditions: HCC 2998, 48 h; method in brief: as §2
NCI-H460 = test: Growth inhibition of human NCI-H460 cells after 48 hrs by sulforhodamine B assay; type: functional; conditions: NCI-H460, 48 h; method in brief: as §2
A549 = test: Growth inhibition of human A549 cells after 48 hrs by sulforhodamine B assay; type: functional; conditions: A549, 48 h; method in brief: as §2
LOX IMVI = test: Growth inhibition of human LOXIMVI cells after 48 hrs by sulforhodamine B assay; type: functional; method in brief: as §2
St-4 = test: Growth inhibition of human St-4 cells after 48 hrs by sulforhodamine B assay; type: functional; conditions: St-4, 48 h; method in brief: as §2
[6] = target: Protein kinase C alpha type (Homo sapiens, UniProt P17252); test: Inhibition of [3H]PDBu binding to PKCalpha C1A domain
Method in brief: (§3)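 Displacement of [³H]PDBu (20 nM) from synthetic PKC C1 peptides (10−20 nM; about 3 nM properly folded) in 50 mM Tris-maleate, pH 7.4 at 4 °C. Buffer held 50 μg/mL phosphatidylserine and 3 mg/mL bovine γ-globulin, with inhibitor at various concentrations. IC₅₀ taken from 50% loss of specific binding by probit; Ki by the Sharkey–Blumberg method.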

[7] = target: Protein kinase C beta type (Homo sapiens, UniProt P05771); test: Inhibition of [3H]PDBu binding to PKCbeta C1A domain; method in brief: as §3
[8] = target: Protein kinase C gamma type (Homo sapiens, UniProt P05129); test: Inhibition of [3H]PDBu binding to PKCgamma C1A domain; method in brief: as §3
[9] = target: Protein kinase C delta type (Homo sapiens, UniProt Q05655); test: Inhibition of [3H]PDBu binding to PKCdelta C1B domain; method in brief: as §3
[10] = target: T1, Protein kinase C epsilon type (Homo sapiens, UniProt Q02156); test: Inhibition of [3H]PDBu binding to PKCepsilon C1B domain; method in brief: as §3
T1 sequence (Q02156 whole entry): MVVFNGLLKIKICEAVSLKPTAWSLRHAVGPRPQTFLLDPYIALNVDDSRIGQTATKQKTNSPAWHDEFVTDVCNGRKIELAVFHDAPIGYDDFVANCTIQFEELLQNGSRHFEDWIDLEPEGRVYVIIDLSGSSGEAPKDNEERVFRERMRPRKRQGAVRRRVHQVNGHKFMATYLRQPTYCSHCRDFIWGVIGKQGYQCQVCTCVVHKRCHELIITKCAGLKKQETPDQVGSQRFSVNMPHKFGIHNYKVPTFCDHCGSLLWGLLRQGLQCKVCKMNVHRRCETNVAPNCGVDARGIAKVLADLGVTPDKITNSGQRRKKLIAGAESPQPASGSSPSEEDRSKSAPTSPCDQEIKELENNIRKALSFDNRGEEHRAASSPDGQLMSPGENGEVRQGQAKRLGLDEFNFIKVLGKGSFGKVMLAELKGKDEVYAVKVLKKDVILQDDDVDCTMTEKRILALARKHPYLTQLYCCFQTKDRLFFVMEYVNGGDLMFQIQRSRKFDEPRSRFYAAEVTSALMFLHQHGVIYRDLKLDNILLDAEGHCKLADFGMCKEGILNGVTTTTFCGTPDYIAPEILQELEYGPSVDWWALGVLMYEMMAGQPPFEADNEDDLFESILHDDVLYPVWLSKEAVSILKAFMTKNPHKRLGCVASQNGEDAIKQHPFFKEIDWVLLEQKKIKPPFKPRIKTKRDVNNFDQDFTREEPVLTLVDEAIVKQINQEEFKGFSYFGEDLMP

[11] = target: Protein kinase C eta type (Homo sapiens, UniProt P24723); test: Inhibition of [3H]PDBu binding to PKCeta C1B domain; method in brief: as §3
[12] = target: Protein kinase C theta type (Homo sapiens, UniProt Q04759); test: Inhibition of [3H]PDBu binding to PKCtheta C1B domain; method in brief: as §3
[13] = n-Octanol-water partition coefficient, log P of the compound by HPLC analysis; type: physicochemical
Mus musculus [14] = test: Tumor promoting activity in ICR mouse assessed as effect on DMBA-mediated skin carcinogenesis at 1.7 nmol administered 1 week after DMBA challenge twice weekly measured by two-stage carcinogenesis test; type: organism-based; conditions: in vivo, 168 h; method in brief: as §1
Raji [15] = test: Tumor promoting activity in human Raji cells assessed as induction of EBV-early antigen activation after 48 hrs by FITC staining based indirect immunofluorescence assay; type: cell-based
Method in brief: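 Raji cells (5 × 10⁵/mL) were grown in RPMI 1640 with 10% FBS at 37 °C and 5% CO₂, with 4 mM sodium n-butyrate as synergist. Compounds were tested at 10, 100 or 1000 nM final, with DMSO at 0.4% final, for 48 h. Cell smears were stained by indirect immunofluorescence using NPC patient serum and FITC anti-human IgG. At least 500 cells were counted and the percentage of EA-positive cells recorded.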

Mus musculus [16] = test: Tumor promoting activity in ICR mouse assessed as effect on DMBA-mediated skin carcinogenesis at 8.5 nmol administered 1 week after DMBA challenge twice weekly measured after 20 weeks by two-stage carcinogenesis test; type: organism-based; conditions: in vivo, 3360 h
Method in brief: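 Two-stage skin carcinogenesis in ICR mice, with 10 mice per group. The back skin was initiated with a single 390 nmol DMBA dose, then treated with the test compound. The control group received DMBA plus 1.7 nmol TPA. Read-outs were percentage of tumor-bearing mice and papillomas per mouse, compared by Fisher's exact test and Welch's t-test (p < 0.05).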

Protein kinase C beta type, sequence (P05771 whole entry, the tested form may be a part): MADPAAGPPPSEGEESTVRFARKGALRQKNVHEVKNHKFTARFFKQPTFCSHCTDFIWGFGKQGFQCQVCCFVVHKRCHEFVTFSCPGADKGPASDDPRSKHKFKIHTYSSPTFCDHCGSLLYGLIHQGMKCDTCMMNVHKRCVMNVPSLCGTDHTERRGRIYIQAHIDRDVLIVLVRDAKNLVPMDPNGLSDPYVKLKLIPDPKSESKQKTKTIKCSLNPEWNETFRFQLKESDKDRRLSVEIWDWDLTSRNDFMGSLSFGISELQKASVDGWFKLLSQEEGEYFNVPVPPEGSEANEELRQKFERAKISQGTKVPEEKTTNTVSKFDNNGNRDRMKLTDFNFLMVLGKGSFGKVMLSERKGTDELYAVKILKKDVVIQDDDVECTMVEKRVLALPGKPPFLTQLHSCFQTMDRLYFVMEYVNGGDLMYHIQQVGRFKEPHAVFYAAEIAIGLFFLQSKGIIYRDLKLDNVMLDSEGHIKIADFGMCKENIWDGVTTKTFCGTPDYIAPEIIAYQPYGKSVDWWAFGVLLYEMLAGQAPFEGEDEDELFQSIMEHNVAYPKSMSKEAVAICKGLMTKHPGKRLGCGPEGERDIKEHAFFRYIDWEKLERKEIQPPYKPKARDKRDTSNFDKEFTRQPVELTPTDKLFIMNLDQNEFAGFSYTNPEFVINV
Protein kinase C delta type, sequence (Q05655 whole entry, the tested form may be a part): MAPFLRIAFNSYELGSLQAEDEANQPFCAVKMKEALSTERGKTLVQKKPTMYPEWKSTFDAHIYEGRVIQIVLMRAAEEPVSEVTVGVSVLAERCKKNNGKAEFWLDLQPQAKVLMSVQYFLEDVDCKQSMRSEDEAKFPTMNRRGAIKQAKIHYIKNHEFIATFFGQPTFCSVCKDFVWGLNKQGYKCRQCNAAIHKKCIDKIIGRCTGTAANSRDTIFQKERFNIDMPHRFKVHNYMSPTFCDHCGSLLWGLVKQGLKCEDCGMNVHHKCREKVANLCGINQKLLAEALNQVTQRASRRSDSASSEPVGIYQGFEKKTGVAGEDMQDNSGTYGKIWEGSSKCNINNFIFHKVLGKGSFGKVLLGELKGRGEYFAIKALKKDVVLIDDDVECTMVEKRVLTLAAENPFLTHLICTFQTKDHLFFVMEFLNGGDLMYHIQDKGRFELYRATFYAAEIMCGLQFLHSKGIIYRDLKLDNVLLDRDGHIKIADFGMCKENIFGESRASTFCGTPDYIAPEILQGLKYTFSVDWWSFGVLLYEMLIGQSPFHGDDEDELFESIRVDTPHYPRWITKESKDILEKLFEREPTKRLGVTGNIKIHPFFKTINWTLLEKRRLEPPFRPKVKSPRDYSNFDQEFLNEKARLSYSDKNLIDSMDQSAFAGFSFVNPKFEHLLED
Protein kinase C theta type, sequence (Q04759 whole entry, the tested form may be a part): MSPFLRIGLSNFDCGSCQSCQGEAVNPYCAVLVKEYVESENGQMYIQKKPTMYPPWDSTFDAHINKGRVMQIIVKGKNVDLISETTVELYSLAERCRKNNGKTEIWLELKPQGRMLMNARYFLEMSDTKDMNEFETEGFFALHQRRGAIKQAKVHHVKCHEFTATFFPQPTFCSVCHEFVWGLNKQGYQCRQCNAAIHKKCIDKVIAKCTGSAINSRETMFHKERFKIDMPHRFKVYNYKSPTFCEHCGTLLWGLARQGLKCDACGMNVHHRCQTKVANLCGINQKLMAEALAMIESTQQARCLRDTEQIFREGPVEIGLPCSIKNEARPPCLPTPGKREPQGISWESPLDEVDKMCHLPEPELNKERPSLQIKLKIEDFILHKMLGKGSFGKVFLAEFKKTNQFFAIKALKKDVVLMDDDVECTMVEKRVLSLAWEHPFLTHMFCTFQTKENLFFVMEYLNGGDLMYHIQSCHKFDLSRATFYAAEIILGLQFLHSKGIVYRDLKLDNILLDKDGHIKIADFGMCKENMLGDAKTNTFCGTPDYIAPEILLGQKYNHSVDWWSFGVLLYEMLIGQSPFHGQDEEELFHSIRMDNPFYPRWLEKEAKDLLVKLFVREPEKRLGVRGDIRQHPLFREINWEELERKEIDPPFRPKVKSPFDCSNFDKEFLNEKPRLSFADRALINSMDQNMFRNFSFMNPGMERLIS
Protein kinase C eta type, sequence (P24723 whole entry, the tested form may be a part): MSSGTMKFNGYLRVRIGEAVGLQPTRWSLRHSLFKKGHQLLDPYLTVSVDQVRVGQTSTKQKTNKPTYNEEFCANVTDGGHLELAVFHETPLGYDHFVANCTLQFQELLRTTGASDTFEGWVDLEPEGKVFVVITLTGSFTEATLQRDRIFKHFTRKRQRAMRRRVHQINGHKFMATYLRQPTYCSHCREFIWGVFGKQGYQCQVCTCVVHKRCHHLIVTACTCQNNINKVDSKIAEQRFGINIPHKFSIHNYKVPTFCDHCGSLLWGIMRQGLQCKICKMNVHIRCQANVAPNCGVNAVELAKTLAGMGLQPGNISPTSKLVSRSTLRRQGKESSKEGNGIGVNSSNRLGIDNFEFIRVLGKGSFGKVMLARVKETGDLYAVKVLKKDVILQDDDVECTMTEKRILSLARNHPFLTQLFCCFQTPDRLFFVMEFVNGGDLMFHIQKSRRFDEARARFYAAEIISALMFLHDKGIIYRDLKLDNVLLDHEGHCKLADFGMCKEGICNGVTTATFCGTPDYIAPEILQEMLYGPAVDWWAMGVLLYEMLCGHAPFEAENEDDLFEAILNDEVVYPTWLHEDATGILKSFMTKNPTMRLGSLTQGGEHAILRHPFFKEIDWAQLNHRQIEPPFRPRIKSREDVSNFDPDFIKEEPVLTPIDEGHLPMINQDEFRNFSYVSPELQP

| Compound | Activity (Raji [1]) | GI50 [5] | GI50 (MDA-MB-231) | GI50 (SNB-78) | GI50 (HCC 2998) | GI50 (NCI-H460) | GI50 (A549) | GI50 (LOX IMVI) | GI50 (St-4) | pKi [6] | pKi [7] | pKi [8] | pKi [9] | pKi [10] | pKi [11] | pKi [12] | logP [13] | other results |
| --- | --- | --- | --- | --- | --- | --- | --- | --- | --- | --- | --- | --- | --- | --- | --- | --- | --- | --- |
| CCCCCCCCCCCCCC(=O)O[C@@H]1[C@@H](C)[C@@]2(O)[C@@H](C=C(CO)C[C@]3(O)C(=O)C(C)=C[C@@H]23)[C@@H]2C(C)(C)[C@]12OC(C)=O [PHORBOL MYRISTATE ACETATE] | Toxic | – | – | – | – | – | – | – | – | – | – | – | – | – | – | – | – | Activity (Mus musculus [2]): Toxic; Activity (Mus musculus [3]): 100%; Activity (Mus musculus [4]): Toxic |
| CO[C@@H](CC[C@H](C)[C@H]1O[C@@]23C[C@H](OC(=O)C[C@H]([C@@H](C)O)OC(=O)C[C@](O)(O2)[C@H](C)CC3(C)C)[C@@H]1C)c1cccc(O)c1 [DEBROMOAPLYSIATOXIN] | Toxic | 0.339 µM | 0.933 µM | 15.8 µM | 0.813 µM | 0.347 µM | 1.15 µM | 2.04 µM | 0.363 µM | 9.59 | 9.77 | 9.42 | 9.70 | 9.20 | 9.96 | 9.96 | 4.4 | Activity (Mus musculus [14]): Toxic |
| C[C@@H]1CC(C)(C)[C@@]23C[C@@H](C[C@@H](CCCCc4cccc(O)c4)O2)OC(=O)C[C@H](CO)OC(=O)C[C@@H]1O3 | < 10% | 0.275 µM | 1.55 µM | 17.4 µM | 4.07 µM | 1.26 µM | 7.41 µM | 4.17 µM | 6.03 µM | 7.82 | 7.82 | 7.92 | 8.48 | 7.77 | 8.23 | 8.54 | 3.7 | – |
| CC1(C)CC[C@@H]2CC(=O)O[C@@H](CO)CC(=O)O[C@@H]3C[C@@H](CCCCc4cccc(O)c4)O[C@@]1(C3)O2 | – | – | – | – | – | – | – | – | – | – | – | – | – | – | – | – | 3.3 | Activity (Raji [15]): Toxic |
| C[C@H]1[C@@H]2C[C@@]3(O[C@H](CCC3(C)C)CC(=O)O[C@@H](CO)CC(=O)O2)O[C@@H]1CCCCc1cccc(O)c1 | < 10% | 0.0331 µM | 0.126 µM | 0.891 µM | 0.339 µM | 0.0851 µM | 0.977 µM | 0.617 µM | 0.575 µM | 8.33 | 7.92 | 8.26 | 9.34 | 8.70 | 9.35 | 9.27 | 3.6 | Activity (Mus musculus [16]): Non-toxic |
